Here are results for six compounds from ChEMBL document CHEMBL4330096, “Discovery of potent and selective 5-azaindazole inhibitors of leucine-rich repeat kinase 2 (LRRK2) - Part 1” (Bioorg Med Chem Lett, 2019).

Each structure is given as a SMILES string.

Series [1] is described as follows: Stability in mouse liver microsomes assessed as compound turnover rate measured after 30 mins. As to conditions: read-out: Drug metabolism. In kind it is ADME, Microsome. In short, it runs like this:
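In vitro incubation of compound with liver microsomes: human (HLM) for 40 min, mouse (MLM) for 30 min. Reported as % turnover of parent compound.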

Series [2] addresses Tyrosine-protein kinase BTK (Homo sapiens) (UniProt Q06187). Nature of the series: Inhibition of BTK (unknown origin) at 10 uM relative to control. In short, it runs like this:
(§1)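 Single-point screen of each compound against a panel of 59 protein kinases, at 1 or 10 μM. The panel data are also summarised as a rescaled geometric mean selectivity score.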

The target of series [3] is Casein kinase 2 (Homo sapiens) (UniProt P67870+P68400+P19784+Q8NEV1). Nature of the series: Inhibition of CK2 (unknown origin) at 10 uM relative to control. In kind it is protein assay. In short, it runs like this: as §1
Series [4] deals with T1, Eukaryotic elongation factor 2 kinase (Homo sapiens) (UniProt O00418).
T1 sequence (whole entry): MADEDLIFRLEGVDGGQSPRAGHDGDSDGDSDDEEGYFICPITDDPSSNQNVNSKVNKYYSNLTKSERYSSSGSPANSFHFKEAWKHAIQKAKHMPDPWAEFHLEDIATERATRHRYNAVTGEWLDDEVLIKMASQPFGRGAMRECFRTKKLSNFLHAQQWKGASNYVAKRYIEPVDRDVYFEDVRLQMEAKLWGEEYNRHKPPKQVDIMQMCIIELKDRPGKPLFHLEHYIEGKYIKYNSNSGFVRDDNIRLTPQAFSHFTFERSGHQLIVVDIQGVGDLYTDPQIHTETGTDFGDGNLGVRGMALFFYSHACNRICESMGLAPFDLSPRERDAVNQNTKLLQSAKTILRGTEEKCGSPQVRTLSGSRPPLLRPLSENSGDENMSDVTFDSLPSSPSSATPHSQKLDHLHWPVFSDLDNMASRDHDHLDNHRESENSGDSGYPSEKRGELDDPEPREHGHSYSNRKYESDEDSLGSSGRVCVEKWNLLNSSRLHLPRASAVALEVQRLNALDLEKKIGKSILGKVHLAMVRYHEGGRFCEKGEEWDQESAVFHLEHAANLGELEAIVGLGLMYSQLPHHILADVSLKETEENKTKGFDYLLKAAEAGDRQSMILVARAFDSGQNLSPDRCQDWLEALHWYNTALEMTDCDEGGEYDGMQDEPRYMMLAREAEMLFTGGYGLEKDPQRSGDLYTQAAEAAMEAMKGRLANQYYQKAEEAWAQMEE
Nature of the series: Inhibition of EF2K (unknown origin) at 10 uM relative to control. In short, it runs like this:
as §1

For series [5], the target named is T2, Ephrin type-B receptor 3 (Homo sapiens) (UniProt P54753).
T2 sequence (whole entry): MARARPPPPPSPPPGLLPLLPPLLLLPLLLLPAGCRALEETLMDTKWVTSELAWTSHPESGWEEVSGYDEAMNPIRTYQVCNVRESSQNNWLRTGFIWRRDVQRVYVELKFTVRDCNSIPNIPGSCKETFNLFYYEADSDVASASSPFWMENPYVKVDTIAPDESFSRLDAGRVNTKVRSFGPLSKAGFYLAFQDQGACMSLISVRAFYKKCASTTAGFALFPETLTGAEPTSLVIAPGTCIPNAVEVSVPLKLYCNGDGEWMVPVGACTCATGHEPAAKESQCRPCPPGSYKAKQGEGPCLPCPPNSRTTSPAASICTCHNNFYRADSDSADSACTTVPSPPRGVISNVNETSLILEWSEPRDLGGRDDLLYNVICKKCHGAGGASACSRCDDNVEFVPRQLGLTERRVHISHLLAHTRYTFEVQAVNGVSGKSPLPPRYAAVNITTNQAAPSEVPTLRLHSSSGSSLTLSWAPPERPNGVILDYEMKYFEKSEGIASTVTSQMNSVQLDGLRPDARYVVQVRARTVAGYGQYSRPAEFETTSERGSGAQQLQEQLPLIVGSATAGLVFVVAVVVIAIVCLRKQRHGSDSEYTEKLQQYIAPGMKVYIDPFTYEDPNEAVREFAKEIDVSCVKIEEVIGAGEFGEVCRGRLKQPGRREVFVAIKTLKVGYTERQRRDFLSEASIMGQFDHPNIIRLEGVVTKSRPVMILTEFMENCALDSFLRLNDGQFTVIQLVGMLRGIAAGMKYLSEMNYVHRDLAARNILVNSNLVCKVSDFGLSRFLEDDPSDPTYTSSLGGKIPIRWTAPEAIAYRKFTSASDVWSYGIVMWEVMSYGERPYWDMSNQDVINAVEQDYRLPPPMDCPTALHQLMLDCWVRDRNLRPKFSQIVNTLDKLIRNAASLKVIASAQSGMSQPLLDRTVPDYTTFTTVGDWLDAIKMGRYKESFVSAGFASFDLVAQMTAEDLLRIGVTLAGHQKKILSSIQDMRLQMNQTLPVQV
Description: Inhibition of EPHB3 (unknown origin) at 10 uM relative to control. Summed up:
as §1

Series [6] addresses Mitogen-activated protein kinase 1 (Homo sapiens) (UniProt P28482). Nature of the series: Inhibition of ERK2 (unknown origin) at 10 uM relative to control. Summed up:
as §1

In series [7] the target is Dual specificity mitogen-activated protein kinase kinase 1 (Homo sapiens) (UniProt Q02750). Description: Inhibition of MKK1 (unknown origin) at 10 uM relative to control. In short, it runs like this:
(§2)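 Single-concentration screen of each compound against a 59-protein-kinase panel, run at 10 µM or 1 µM. Activity relative to control is shown as a heat map across the panel.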

Series [8] has as its target Ribosomal protein S6 kinase alpha-5 (Homo sapiens) (UniProt O75582). Nature of the series: Inhibition of MSK1 (unknown origin) at 10 uM relative to control. Summed up:
as §2

For series [9], the target named is Serine/threonine-protein kinase 26 (Homo sapiens) (UniProt Q9P289). Description: Inhibition of MST4 (unknown origin) at 10 uM relative to control. Summed up:
as §2

For series [10], the target named is Serine/threonine-protein kinase PAK 4 (Homo sapiens) (UniProt O96013). Description: Inhibition of PAK4 (unknown origin) at 10 uM relative to control. In short, it runs like this: as §2
Series [11] concerns the target Ribosomal protein S6 kinase alpha-3 (Homo sapiens) (UniProt P51812). Description: Inhibition of RSK2 (unknown origin) at 10 uM relative to control. In short, it runs like this:
(§3)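 Single-concentration screen across a panel of 59 protein kinases, with each compound tested at one fixed concentration. The read-out is residual kinase activity relative to control. Panel results are also condensed into a rescaled geometric mean (RGM) selectivity score.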

In series [12] the target is Tyrosine-protein kinase SYK (Homo sapiens) (UniProt P43405). Description: Inhibition of SYK (unknown origin) at 10 uM relative to control. Summed up: as §3

Chain of Ribosomal protein S6 kinase alpha-3 (Homo sapiens) (P51812 whole entry): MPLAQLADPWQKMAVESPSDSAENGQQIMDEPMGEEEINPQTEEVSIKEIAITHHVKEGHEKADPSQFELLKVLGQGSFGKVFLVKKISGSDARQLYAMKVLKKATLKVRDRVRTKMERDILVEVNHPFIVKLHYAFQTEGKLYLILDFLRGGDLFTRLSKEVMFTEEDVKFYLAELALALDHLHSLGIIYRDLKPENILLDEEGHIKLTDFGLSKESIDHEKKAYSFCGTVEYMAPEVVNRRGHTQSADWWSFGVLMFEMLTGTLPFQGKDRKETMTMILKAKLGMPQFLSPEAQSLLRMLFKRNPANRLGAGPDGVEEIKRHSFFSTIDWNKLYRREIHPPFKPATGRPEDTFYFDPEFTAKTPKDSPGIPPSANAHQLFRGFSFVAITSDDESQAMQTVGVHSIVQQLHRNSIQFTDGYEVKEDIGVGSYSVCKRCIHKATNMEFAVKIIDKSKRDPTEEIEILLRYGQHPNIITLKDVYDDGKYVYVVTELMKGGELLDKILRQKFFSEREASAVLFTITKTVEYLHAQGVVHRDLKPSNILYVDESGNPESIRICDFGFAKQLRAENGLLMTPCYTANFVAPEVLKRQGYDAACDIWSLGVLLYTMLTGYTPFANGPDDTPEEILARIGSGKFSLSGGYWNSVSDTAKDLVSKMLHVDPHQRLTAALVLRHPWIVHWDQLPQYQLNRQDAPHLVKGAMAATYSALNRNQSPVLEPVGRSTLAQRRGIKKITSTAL
Chain of Serine/threonine-protein kinase PAK 4 (Homo sapiens) (O96013 whole entry, looked up): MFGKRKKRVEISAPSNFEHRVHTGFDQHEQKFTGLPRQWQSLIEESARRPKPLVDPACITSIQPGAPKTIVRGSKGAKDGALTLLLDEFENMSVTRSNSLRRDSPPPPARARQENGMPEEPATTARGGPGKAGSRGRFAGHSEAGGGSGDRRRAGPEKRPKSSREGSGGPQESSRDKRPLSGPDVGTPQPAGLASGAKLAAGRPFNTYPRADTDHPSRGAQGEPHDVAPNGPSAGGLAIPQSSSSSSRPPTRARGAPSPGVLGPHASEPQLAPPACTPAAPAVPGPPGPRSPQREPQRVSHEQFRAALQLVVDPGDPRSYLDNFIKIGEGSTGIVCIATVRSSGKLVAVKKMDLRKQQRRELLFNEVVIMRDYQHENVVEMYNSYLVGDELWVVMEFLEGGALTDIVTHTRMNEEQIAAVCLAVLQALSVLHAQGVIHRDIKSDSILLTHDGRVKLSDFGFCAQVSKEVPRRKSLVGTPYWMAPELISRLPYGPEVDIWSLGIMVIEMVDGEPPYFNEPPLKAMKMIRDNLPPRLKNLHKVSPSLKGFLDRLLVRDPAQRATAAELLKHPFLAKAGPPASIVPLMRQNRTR
Chain of Tyrosine-protein kinase BTK (Homo sapiens) (Q06187 whole entry): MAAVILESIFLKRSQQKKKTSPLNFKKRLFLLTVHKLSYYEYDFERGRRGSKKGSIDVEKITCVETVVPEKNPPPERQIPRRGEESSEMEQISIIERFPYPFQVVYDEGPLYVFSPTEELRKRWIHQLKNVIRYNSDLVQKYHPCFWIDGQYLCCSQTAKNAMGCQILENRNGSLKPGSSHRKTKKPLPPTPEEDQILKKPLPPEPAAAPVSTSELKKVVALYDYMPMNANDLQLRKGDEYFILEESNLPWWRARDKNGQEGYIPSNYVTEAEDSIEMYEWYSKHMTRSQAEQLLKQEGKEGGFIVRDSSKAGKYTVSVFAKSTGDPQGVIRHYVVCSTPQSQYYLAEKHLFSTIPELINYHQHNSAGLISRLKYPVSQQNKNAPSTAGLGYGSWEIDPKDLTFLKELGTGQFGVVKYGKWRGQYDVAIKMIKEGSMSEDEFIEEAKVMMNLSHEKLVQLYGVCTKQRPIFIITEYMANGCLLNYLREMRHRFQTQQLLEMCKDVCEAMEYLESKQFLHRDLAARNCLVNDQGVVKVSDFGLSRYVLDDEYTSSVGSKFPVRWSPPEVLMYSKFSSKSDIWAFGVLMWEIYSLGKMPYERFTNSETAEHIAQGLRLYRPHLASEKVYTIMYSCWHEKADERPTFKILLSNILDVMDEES
Chain of Mitogen-activated protein kinase 1 (Homo sapiens) (P28482 whole entry): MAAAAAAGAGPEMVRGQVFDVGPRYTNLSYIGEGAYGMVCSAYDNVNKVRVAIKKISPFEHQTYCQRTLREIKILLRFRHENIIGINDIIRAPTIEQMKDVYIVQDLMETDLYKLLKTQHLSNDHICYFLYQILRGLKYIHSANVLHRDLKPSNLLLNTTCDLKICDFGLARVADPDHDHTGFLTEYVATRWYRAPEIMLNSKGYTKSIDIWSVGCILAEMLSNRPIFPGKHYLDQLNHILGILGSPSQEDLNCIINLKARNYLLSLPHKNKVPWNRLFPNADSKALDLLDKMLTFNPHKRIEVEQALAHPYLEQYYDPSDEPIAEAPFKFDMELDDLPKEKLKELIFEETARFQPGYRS
Chain of Ribosomal protein S6 kinase alpha-5 (Homo sapiens) (O75582 whole entry, looked up): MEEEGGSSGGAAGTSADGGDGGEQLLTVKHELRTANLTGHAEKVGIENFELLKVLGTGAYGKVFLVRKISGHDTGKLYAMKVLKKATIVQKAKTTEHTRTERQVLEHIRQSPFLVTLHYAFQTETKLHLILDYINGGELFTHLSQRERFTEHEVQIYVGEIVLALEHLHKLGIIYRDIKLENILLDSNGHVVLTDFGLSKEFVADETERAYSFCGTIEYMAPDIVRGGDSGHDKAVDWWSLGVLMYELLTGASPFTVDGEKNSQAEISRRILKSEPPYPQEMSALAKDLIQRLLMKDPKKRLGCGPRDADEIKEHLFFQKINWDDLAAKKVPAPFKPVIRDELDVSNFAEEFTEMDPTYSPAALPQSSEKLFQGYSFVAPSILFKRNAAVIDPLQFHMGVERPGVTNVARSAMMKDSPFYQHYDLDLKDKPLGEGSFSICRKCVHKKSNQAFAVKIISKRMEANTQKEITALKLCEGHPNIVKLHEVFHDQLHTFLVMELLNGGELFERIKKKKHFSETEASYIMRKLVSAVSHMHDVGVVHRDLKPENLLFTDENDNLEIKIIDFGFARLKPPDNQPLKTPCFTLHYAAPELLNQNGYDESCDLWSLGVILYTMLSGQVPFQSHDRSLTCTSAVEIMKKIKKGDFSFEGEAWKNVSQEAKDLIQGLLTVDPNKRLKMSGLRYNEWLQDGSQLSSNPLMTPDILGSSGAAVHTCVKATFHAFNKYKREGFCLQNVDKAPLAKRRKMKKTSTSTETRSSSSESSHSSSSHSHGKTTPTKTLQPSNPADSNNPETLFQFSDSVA
Chain of Serine/threonine-protein kinase 26 (Homo sapiens) (Q9P289 2-416 limits assumed): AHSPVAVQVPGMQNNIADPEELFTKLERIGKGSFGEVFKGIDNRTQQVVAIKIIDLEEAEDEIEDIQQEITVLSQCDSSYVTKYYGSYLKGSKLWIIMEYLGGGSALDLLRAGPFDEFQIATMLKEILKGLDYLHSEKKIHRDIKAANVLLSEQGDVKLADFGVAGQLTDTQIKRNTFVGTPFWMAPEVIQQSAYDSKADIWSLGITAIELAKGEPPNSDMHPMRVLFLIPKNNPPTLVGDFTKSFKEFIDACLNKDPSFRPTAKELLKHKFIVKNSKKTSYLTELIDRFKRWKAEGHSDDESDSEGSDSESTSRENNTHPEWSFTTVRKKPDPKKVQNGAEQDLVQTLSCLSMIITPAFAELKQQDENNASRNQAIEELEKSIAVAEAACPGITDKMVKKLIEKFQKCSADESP
Chain of Dual specificity mitogen-activated protein kinase kinase 1 (Homo sapiens) (Q02750 whole entry): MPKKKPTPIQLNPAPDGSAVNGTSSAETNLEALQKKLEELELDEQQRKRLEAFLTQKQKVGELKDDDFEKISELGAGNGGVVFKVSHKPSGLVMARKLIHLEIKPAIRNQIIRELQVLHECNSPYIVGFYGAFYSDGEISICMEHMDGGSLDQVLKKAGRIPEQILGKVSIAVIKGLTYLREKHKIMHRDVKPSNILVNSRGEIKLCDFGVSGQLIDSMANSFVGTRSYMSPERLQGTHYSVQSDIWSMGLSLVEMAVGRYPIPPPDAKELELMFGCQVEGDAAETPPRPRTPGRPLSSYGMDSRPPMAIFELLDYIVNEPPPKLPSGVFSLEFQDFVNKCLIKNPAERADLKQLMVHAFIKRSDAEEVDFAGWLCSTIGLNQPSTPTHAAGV

One may read the inhibition as the relative decrease from the control value, in per cent. A high value points to a response far below the control. Regarding `Cc1n[nH]c2ccnc(OC3CCCCC3)c12`, the metabolised at 0.5 h in series [1] came out at 37%. Besides, the inhibition in series [2] was 40%; in [3], 41%; in series [4] it was 0%; in series [5] it was 92%; in [6], 66%; in series [7], 96%. For the same compound, the inhibition in series [8] is 92%; in series [9], 48%; in series [10], 85%; in series [11] it was 73%; in [12] it was 16%.

Consider `c1cc(-c2n[nH]c3ccnc(OC4CCOCC4)c23)cc(N2CCOCC2)n1`, for which the metabolised at 0.5 h in series [1] came out at 19%.

Turning to `Cc1n[nH]c2ccnc(Nc3ccccc3F)c12`, the inhibition in [2] amounted to 26%; in series [3] it was 54%; in series [4], 0%; in series [5], 39%; in [6] it was 77%; in series [7], 57%. The inhibition in series [8] was found to be 43%; in series [9], 28%; in [10] it was 44%; in series [11], 38%; in [12], 0%.

For `CC(C)n1cc(-c2n[nH]c3ccnc(OC4CCOCC4)c23)cn1`, the metabolised at 0.5 h in series [1] was found to be 20%.

Turning to `Cc1n[nH]c2ccnc(Nc3ccc4ncsc4c3)c12`, the inhibition is 10% in [2]; 24% in series [6]; 77% in [8]; 73% in series [11]; 0% in series [12].

`Cc1n[nH]c2ccnc(NC3CCCCC3)c12`: the metabolised at 0.5 h in [1] amounted to 13%. Besides, the inhibition came to 70% in series [2]; 45% in [3]; 0% in series [4]; 39% in series [5]; 29% in [6]; 57% in series [7]. The inhibition in [8] was found to be 55%; in series [9], 51%; in series [10], 40%; in series [11], 51%; in series [12] it was 17%.
